Data taken from ChEMBL document CHEMBL1151460, “Identification and evaluation of a highly effective fusion inhibitor for human metapneumovirus” (Antimicrob Agents Chemother, 2008).
Activity calls are given as the source filed them. No cut-off for these calls is given here. Where a SMILES comes first, the peptide text is derived from it.

Legend:
Human metapneumovirus = test: Antiviral activity against hMPV C-85473 infected in rhesus monkey LLC-MK2 cells after 3 days by RT-PCR; format: functional, organism-based; conditions: C-85473, LLC-MK2, 72 h
Procedure, shortened: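 Twofold serial dilutions of peptide mixed with 107 TCID50 virus in infection medium (Opti-MEM with 2 µg/ml trypsin) and added to LLC-MK2 cells. After 2 h, medium replaced with fresh medium containing the same peptide dilutions. Supernatants collected on day 3 and N gene quantified by real-time RT-PCR (TaqMan). IC50 from triplicate experiments.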

LLC-MK2 = test: Cytotoxicity against rhesus monkey LLC-MK2 cells at 9 uM after 3 days by MTT assay; format: cell-based, Macaca mulatta; conditions: llc-mk2, 72 h
Procedure, shortened: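 Serial peptide dilutions in hMPV infection medium applied to LLC-MK2 cells for 3 days. MTT (1 mg/ml) added for 2 h at 37°C, dye solubilized in acidic isopropanol, absorbance read at 570. Absorbance below that of control cells taken as cytotoxicity.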

Mus musculus [1] = organism: Mus musculus; test: Effect on pulmonary inflammation in BALB/c mouse lung assessed as change in peribronchiolar inflammation after 5 days by histopathological analysis; format: functional, organism-based
Procedure, shortened: (§1)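 Female BALB/c mice, 4-6 weeks old, received intranasal hMPV C-85473 (2 x 106 TCID50/ml, 70 µl) or PBS, with or without 7 µM synthetic peptide by the same route. Six lungs/group taken on day 5, fixed in 10% buffered formalin, paraffin-embedded, cut at 5 µm, stained with H&E. Each inflammation type scored on a 0-4 scale.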

Mus musculus [2] = organism: Mus musculus; test: Effect on pulmonary inflammation in BALB/c mouse lung assessed as change in perivascular inflammation after 5 days by histopathological analysis; format: functional, organism-based; procedure, shortened: as §1
Mus musculus [3] = organism: Mus musculus; test: Effect on airway obstruction in hMPV infected BALB/c mouse assessed as decrease in enhanced pause treated simultaneously with viral challenge

Row | Compound | IC50 (Human metapneumovirus) [µM] | Activity (LLC-MK2) | Activity (Mus musculus [1]) | Activity (Mus musculus [2]) | Activity (Mus musculus [3])
1 | CC[C@H](C)[C@H](NC(=O)[C@H](CCCNC(=N)N)NC(=O)[C@H](CC(N)=O)NC(=O)[C@H](CO)NC(=O)[C@H](CCC(N)=O)NC(=O)[C@H](CC(=O)O)NC(=O)[C@@H](NC(=O)[C@H](CC(C)C)NC(=O)[C@H](C)NC(=O)[C@H](CCC(N)=O)NC(=O)[C@H](CO)NC(=O)[C@H](CC(N)=O)NC(=O)[C@H](CCC(=O)O)NC(=O)[C@@H](NC(=O)[C@H](CO)NC(=O)[C@H](CCC(=O)O)NC(=O)[C@H](Cc1ccccc1)NC(=O)[C@@H](NC(=O)[C@H](CCC(N)=O)NC(=O)[C@H](CC(=O)O)NC(=O)[C@H](CC(C)C)NC(=O)[C@H](C)NC(=O)[C@@H](NC(=O)[C@H](CC(N)=O)NC(=O)[C@@H](N)Cc1ccccc1)C(C)C)C(C)C)[C@@H](C)CC)C(C)C)C(=O)N[C@@H](CC(C)C)C(=O)N[C@@H](CO)C(=O)N[C@@H](CO)C(=O)N[C@@H](C)C(=O)N[C@@H](CCC(=O)O)C(=O)N[C@@H](CCCCN)C(=O)NCC(=O)N[C@@H](CC(N)=O)C(=O)N[C@H](C(=O)NCC(=O)O)[C@@H](C)O (H-FNVALDQVFESIENSQALVDQSNRILSSAEKGNTG-OH) | 1.52 | Not Active |  |  | 
2 | CC[C@H](C)[C@H](NC(=O)[C@H](CCCNC(=N)N)NC(=O)[C@H](CC(N)=O)NC(=O)[C@H](CO)NC(=O)[C@H](CCC(N)=O)NC(=O)[C@H](CC(=O)O)NC(=O)[C@@H](NC(=O)[C@H](CC(C)C)NC(=O)[C@H](C)NC(=O)[C@H](CCC(N)=O)NC(=O)[C@H](CO)NC(=O)[C@H](CC(N)=O)NC(=O)[C@H](CCC(=O)O)NC(=O)[C@@H](NC(=O)[C@H](CO)NC(=O)[C@H](CCC(=O)O)NC(=O)[C@H](Cc1ccccc1)NC(=O)[C@@H](NC(=O)[C@H](CCC(N)=O)NC(=O)[C@H](CC(=O)O)NC(=O)[C@H](CC(C)C)NC(=O)[C@H](C)NC(=O)[C@@H](NC(=O)[C@@H](N)CC(N)=O)C(C)C)C(C)C)[C@@H](C)CC)C(C)C)C(=O)N[C@@H](CC(C)C)C(=O)N[C@@H](CO)C(=O)N[C@@H](CO)C(=O)N[C@@H](C)C(=O)O (H-NVALDQVFESIENSQALVDQSNRILSSA-OH) | > 9 | Not Active | inactive | inactive | inactive
3 | CC[C@H](C)[C@H](NC(=O)[C@H](CCCNC(=N)N)NC(=O)[C@H](CC(N)=O)NC(=O)[C@H](CO)NC(=O)[C@H](CCC(N)=O)NC(=O)[C@H](CC(=O)O)NC(=O)[C@@H](NC(=O)[C@H](CC(C)C)NC(=O)[C@H](C)NC(=O)[C@H](CCC(N)=O)NC(=O)[C@H](CO)NC(=O)[C@H](CC(N)=O)NC(=O)[C@H](CCC(=O)O)NC(=O)[C@@H](NC(=O)[C@H](CO)NC(=O)[C@H](CCC(=O)O)NC(=O)[C@H](Cc1ccccc1)NC(=O)[C@@H](NC(=O)[C@H](CCC(N)=O)NC(=O)[C@H](CC(=O)O)NC(=O)[C@H](CC(C)C)NC(=O)[C@H](C)NC(=O)[C@@H](NC(=O)[C@H](CC(N)=O)NC(=O)[C@@H](N)Cc1ccccc1)C(C)C)C(C)C)[C@@H](C)CC)C(C)C)C(=O)N[C@@H](CC(C)C)C(=O)N[C@@H](CO)C(=O)N[C@@H](CO)C(=O)N[C@@H](C)C(=O)N[C@@H](CCC(=O)O)C(=O)O (H-FNVALDQVFESIENSQALVDQSNRILSSAE-OH) | > 9 | Not Active |  |  | 
4 | CC[C@H](C)[C@H](NC(=O)[C@H](C)NC(=O)[C@@H](NC(=O)[C@@H](NC(=O)[C@H](CCC(=O)O)NC(=O)[C@H](CO)NC(=O)[C@H](CCC(=O)O)NC(=O)[C@@H](N)CC(C)C)C(C)C)[C@@H](C)O)C(=O)N[C@@H](CCCCN)C(=O)N[C@@H](CC(N)=O)C(=O)N[C@@H](C)C(=O)N[C@@H](CC(C)C)C(=O)N[C@@H](CCCCN)C(=O)N[C@@H](CCCCN)C(=O)N[C@H](C(=O)N[C@@H](CC(N)=O)C(=O)N[C@@H](CCC(=O)O)C(=O)N[C@@H](C)C(=O)N[C@H](C(=O)N[C@@H](CO)C(=O)N[C@H](C(=O)N[C@@H](CC(C)C)C(=O)NCC(=O)N[C@@H](CC(N)=O)C(=O)NCC(=O)N[C@H](C(=O)N[C@@H](CCCNC(=N)N)C(=O)N[C@H](C(=O)N[C@@H](CC(C)C)C(=O)N[C@@H](C)C(=O)N[C@H](C(=O)N[C@@H](C)C(=O)N[C@H](C(=O)N[C@@H](CCCNC(=N)N)C(=O)N[C@@H](CCC(=O)O)C(=O)O)C(C)C)[C@@H](C)O)C(C)C)C(C)C)[C@@H](C)O)C(C)C)[C@@H](C)O (H-LESEVTAIKNALKKTNEAVSTLGNGVRVLATAVRE-OH) | 3.24 | Not Active |  |  | 
5 | CC[C@H](C)[C@H](NC(=O)[C@H](CCCNC(=N)N)NC(=O)[C@H](CC(N)=O)NC(=O)[C@H](CO)NC(=O)[C@H](CCC(N)=O)NC(=O)[C@H](CC(=O)O)NC(=O)[C@@H](NC(=O)[C@H](CC(C)C)NC(=O)[C@H](C)NC(=O)[C@H](CCC(N)=O)NC(=O)[C@H](CO)NC(=O)[C@H](CC(N)=O)NC(=O)[C@H](CCC(=O)O)NC(=O)[C@@H](NC(=O)[C@H](CO)NC(=O)[C@H](CCC(=O)O)NC(=O)[C@H](Cc1ccccc1)NC(=O)[C@@H](NC(=O)[C@H](CCC(N)=O)NC(=O)[C@H](CC(=O)O)NC(=O)[C@H](CC(C)C)NC(=O)[C@H](C)NC(=O)[C@@H](NC(=O)[C@H](CC(N)=O)NC(=O)[C@@H](N)Cc1ccccc1)C(C)C)C(C)C)[C@@H](C)CC)C(C)C)C(=O)N[C@@H](CC(C)C)C(=O)N[C@@H](CO)C(=O)N[C@@H](CO)C(=O)N[C@@H](C)C(=O)N[C@@H](CCC(=O)O)C(=O)N[C@@H](CCCCN)C(=O)NCC(=O)N[C@@H](CC(N)=O)C(=O)O (H-FNVALDQVFESIENSQALVDQSNRILSSAEKGN-OH) | > 9 | Not Active |  |  | 
6 | CC[C@H](C)[C@H](NC(=O)[C@H](CCCNC(=N)N)NC(=O)[C@H](CC(N)=O)NC(=O)[C@H](CO)NC(=O)[C@H](CCC(N)=O)NC(=O)[C@H](CC(=O)O)NC(=O)[C@@H](NC(=O)[C@H](CC(C)C)NC(=O)[C@H](C)NC(=O)[C@H](CCC(N)=O)NC(=O)[C@H](CO)NC(=O)[C@H](CC(N)=O)NC(=O)[C@H](CCC(=O)O)NC(=O)[C@@H](NC(=O)[C@H](CO)NC(=O)[C@H](CCC(=O)O)NC(=O)[C@H](Cc1ccccc1)NC(=O)[C@@H](NC(=O)[C@H](CCC(N)=O)NC(=O)[C@H](CC(=O)O)NC(=O)[C@H](CC(C)C)NC(=O)[C@H](C)NC(=O)[C@@H](NC(=O)[C@H](CC(N)=O)NC(=O)[C@H](Cc1ccccc1)NC(=O)[C@H](CCC(N)=O)NC(=O)[C@H](CC(=O)O)NC(=O)[C@H](CCC(=O)O)NC(=O)[C@@H]1CCCN1)C(C)C)C(C)C)[C@@H](C)CC)C(C)C)C(=O)N[C@@H](CC(C)C)C(=O)N[C@@H](CO)C(=O)N[C@@H](CO)C(=O)N[C@@H](C)C(=O)N[C@@H](CCC(=O)O)C(=O)N[C@@H](CCCCN)C(=O)NCC(=O)N[C@@H](CC(N)=O)C(=O)N[C@H](C(=O)NCC(=O)O)[C@@H](C)O (H-PEDQFNVALDQVFESIENSQALVDQSNRILSSAEKGNTG-OH) | 3.31 | Not Active |  |  | 
